Measurements taken from ChEMBL document CHEMBL1153955, “Indolylarylsulfones bearing natural and unnatural amino acids. Discovery of potent inhibitors of HIV-1 non-nucleoside wild type and resistant mutant strains reverse transcriptase and coxsackie B4 virus” (J Med Chem, 2009).

Key:
[1] = system: Human immunodeficiency virus 1; assay: Antiviral activity against HIV1 with reverse transcriptase Y188L mutation in human CEM cells assessed as protection against virus-induced cytopathicity; type: functional, organism-based; settings: Human immunodeficiency virus 1, CCRF-CEM
Summary of the method: (§1)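 CEM cells (~3 × 10⁵ cells/mL) were infected with ~100 CCID₅₀ virus per mL and seeded with serial compound dilutions. After 4 days at 37 °C, syncytium (giant cell) formation was scored microscopically. EC₅₀ is the concentration giving 50% protection against virus cytopathicity.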

[2] = system: Respiratory syncytial virus; assay: Antiviral activity against RSV Long in human HeLa cells assessed as protection against virus-induced cytopathicity; type: functional, organism-based
Summary of the method: (§2)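 Confluent cell monolayers inoculated with 100 CCID₅₀ virus. After 1-2 h adsorption, residual virus removed and cultures incubated with varying compound concentrations. Cytopathicity scored once it reached completion in untreated infected controls. EC₅₀ = dose reducing virus-induced cytopathogenicity by 50%.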

[3] = system: Sindbis virus; assay: Antiviral activity against Sindbis virus in african green monkey Vero cells assessed as protection against virus-induced cytopathicity; type: functional, organism-based; summary of the method: as §2
[4] = target: Human immunodeficiency virus type 1 reverse transcriptase (Human immunodeficiency virus 1, UniProt Q72547, K103N); assay: Inhibition of HIV1 reverse transcriptase p66/p51 K103N mutant; settings: read-out: IC50
Summary of the method: (§3)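 Substrate was 0.5 µg poly(rA)/oligo(dT) 10:1 (0.3 µM 3′-OH ends) with 10 µM [³H]dTTP, at 37 °C. Acid-precipitable radioactivity was counted on GF/C filters after TCA washes.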

[5] = system: Vesicular stomatitis virus; assay: Antiviral activity against VSV in human HEL cells assessed as protection against virus-induced cytopathicity; type: functional, organism-based
[6] = system: Influenza A virus; assay: Antiviral activity against influenza H1N1 virus in MDCK cells assessed as reduction of virus-induced cytopathicity by MTS method; type: functional, organism-based; settings: Influenza A virus, H1N1, MDCK
[7] = system: Coxsackievirus B4; assay: Antiviral activity against Coxsackievirus B4 in african green monkey Vero cells assessed as protection against virus-induced cytopathicity; type: functional, organism-based; settings: Enterovirus B; summary of the method: as §2
[8] = system: Human immunodeficiency virus 1; assay: Antiviral activity against HIV1 3B in human CEM cells assessed as protection against virus-induced cytopathicity after 4 days; type: functional, organism-based; settings: Human immunodeficiency virus 1, 3B, CCRF-CEM, 96 h
Summary of the method: (§4)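 CEM cells (~3 × 10⁵ cells/mL) infected with ~100 CCID₅₀ per mL of HIV-1 (IIIB) or HIV-2 (ROD), then seeded into wells containing compound dilutions. After 4 days at 37 °C, syncytium (giant cell) formation was examined microscopically. EC₅₀ = concentration protecting CEM cells from HIV cytopathicity by 50%.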

[9] = system: Influenza A virus H3N2; assay: Antiviral activity against influenza H3N2 virus in MDCK cells assessed as reduction of virus-induced cytopathicity by visual cytopathic effect scoring method; type: functional, organism-based
[10] = system: Influenza A virus; assay: Antiviral activity against influenza H1N1 virus in MDCK cells assessed as reduction of virus-induced cytopathicity by visual cytopathic effect scoring method; type: functional, organism-based
[11] = target: Human immunodeficiency virus type 1 reverse transcriptase (Human immunodeficiency virus 1, UniProt Q72547, Y181I); assay: Inhibition of HIV1 reverse transcriptase p66/p51 Y181I mutant; settings: read-out: IC50; summary of the method: as §3
[12] = system: Human alphaherpesvirus 2; assay: Antiviral activity against HSV2 G in human HEL cells assessed as protection against virus-induced cytopathicity; type: functional, organism-based; settings: Human alphaherpesvirus 2, strain G; summary of the method: as §2
[13] = Cytotoxicity against human HeLa cells assessed as drug level causing microscopically detectable alteration of normal cell morphology after 3 days; type: cell-based
Summary of the method: (§5)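 Serial compound dilutions added to confluent HeLa or Vero monolayers. MCC = minimum concentration causing microscopically detectable alteration of cell morphology after 3 days of incubation.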

[14] = system: Human immunodeficiency virus 1; assay: Antiviral activity against HIV1 with reverse transcriptase Y181I mutation in human CEM cells assessed as protection against virus-induced cytopathicity; type: functional, organism-based; settings: Human immunodeficiency virus 1, CCRF-CEM; summary of the method: as §1
[15] = system: Influenza B virus; assay: Antiviral activity against influenza B virus in MDCK cells assessed as reduction of virus-induced cytopathicity by MTS method; type: functional, organism-based
[16] = system: Felid alphaherpesvirus 1; assay: Antiviral activity against Feline herpesvirus in feline […] cells assessed as inhibition of virus-induced cytopathicity; type: functional, organism-based
[17] = system: Human immunodeficiency virus 1; assay: Antiviral activity against HIV1 with reverse transcriptase L100I mutation in human CEM cells assessed as protection against virus-induced cytopathicity; type: functional, organism-based; settings: Human immunodeficiency virus 1, CCRF-CEM; summary of the method: as §1
[18] = system: Feline coronavirus; assay: Antiviral activity against Feline coronavirus in feline […] cells assessed as inhibition of virus-induced cytopathicity; type: functional, organism-based; settings: Alphacoronavirus 1
[19] = system: L1210; assay: Antiproliferative activity against mouse L1210 cells after 2 days; type: cell-based; settings: L1210, 48 h
Summary of the method: (§6)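 Cells seeded at 5 × 10⁴ to 7.5 × 10⁴ cells/200 µL with or without serial compound dilutions; incubated at 37 °C for 2 days (L1210) or 3 days (Molt4/C8, CEM). Cell numbers counted with a Coulter counter. CC₅₀ = concentration reducing proliferation by 50% versus untreated controls, read from plots of cell number (% of control) against concentration. Means of at least two independent experiments.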

[20] = system: Human alphaherpesvirus 1; assay: Antiviral activity against thymidine kinase deficient and acyclovir resistant HSV1 KOS in human HEL cells assessed as protection against virus-induced cytopathicity; type: functional, organism-based; settings: Human alphaherpesvirus 1, KOS
[21] = system: CCRF-CEM; assay: Antiproliferative activity against human CEM cells after 3 days; type: cell-based; settings: 72 h; summary of the method: as §6
[22] = system: Vaccinia virus; assay: Antiviral activity against Vaccinia virus Lederle in human HEL cells assessed as protection against virus-induced cytopathicity; type: functional, organism-based; settings: Orthopoxvirus vaccinia
[23] = Cytotoxicity against MDCK cells assessed as drug level causing microscopically detectable alteration of normal cell morphology; type: cell-based, Canis lupus familiaris; settings: dog
[24] = Antiproliferative activity against human Molt4/C8 cells after 3 days; type: cell-based; settings: MOLT-4, 72 h; summary of the method: as §6
[25] = system: Human respirovirus 3; assay: Antiviral activity against Parainfluenza virus type 3 in african green monkey Vero cells assessed as protection against virus-induced cytopathicity; type: functional, organism-based; settings: Human respirovirus 3, Vero; summary of the method: as §2
[26] = Cytotoxicity against feline CRFK cells by MTS assay; type: cell-based, Felis catus; settings: cat
[27] = system: Human immunodeficiency virus 1; assay: Antiviral activity against HIV1 with reverse transcriptase Y181C mutation in human CEM cells assessed as protection against virus-induced cytopathicity; type: functional, organism-based; settings: Human immunodeficiency virus 1, CCRF-CEM; summary of the method: as §1
[28] = Cytotoxicity against human HEL cells assessed as drug level causing microscopically detectable alteration of normal cell morphology after 3 days; type: cell-based
[29] = system: Human immunodeficiency virus 2; assay: Antiviral activity against HIV2 ROD in human CEM cells assessed as protection against virus-induced cytopathicity after 4 days; type: functional, organism-based; settings: Human immunodeficiency virus 2, ROD, CCRF-CEM, 96 h; summary of the method: as §4
[30] = target: Human immunodeficiency virus type 1 reverse transcriptase (Human immunodeficiency virus 1, UniProt Q72547, L100I); assay: Inhibition of HIV1 reverse transcriptase p66/p51 L100I mutant; settings: read-out: IC50; summary of the method: as §3
[31] = system: Mammalian orthoreovirus 1; assay: Antiviral activity against Reovirus 1 in african green monkey Vero cells assessed as protection against virus-induced cytopathicity; type: functional, organism-based; settings: Mammalian orthoreovirus 1, Vero; summary of the method: as §2
[32] = system: Vesicular stomatitis virus; assay: Antiviral activity against VSV in human HeLa cells assessed as protection against virus-induced cytopathicity; type: functional, organism-based
[33] = system: Influenza A virus H3N2; assay: Antiviral activity against influenza H3N2 virus in MDCK cells assessed as reduction of virus-induced cytopathicity by MTS method; type: functional, organism-based
[34] = target: Human immunodeficiency virus type 1 reverse transcriptase (Human immunodeficiency virus 1, UniProt Q72547); assay: Inhibition of HIV1 reverse transcriptase p66/p51; settings: read-out: IC50
[35] = Cytotoxicity against african green monkey Vero cells assessed as drug level causing microscopically detectable alteration of normal cell morphology after 3 days; type: cell-based; settings: chlorocebus sabaeus; summary of the method: as §5
[36] = system: Punta Toro virus; assay: Antiviral activity against Punta Toro virus in african green monkey Vero cells assessed as protection against virus-induced cytopathicity; type: functional, organism-based; summary of the method: as §2
[37] = system: Human alphaherpesvirus 1; assay: Antiviral activity against HSV1 KOS in human HEL cells assessed as protection against virus-induced cytopathicity; type: functional, organism-based; settings: Human alphaherpesvirus 1, KOS
[38] = system: Human immunodeficiency virus 1; assay: Antiviral activity against HIV1 with reverse transcriptase K103N mutation in human CEM cells assessed as protection against virus-induced cytopathicity; type: functional, organism-based; settings: Human immunodeficiency virus 1, CCRF-CEM; summary of the method: as §1
[39] = system: Influenza B virus; assay: Antiviral activity against influenza B virus in MDCK cells assessed as reduction of virus-induced cytopathicity by visual cytopathic effect scoring method; type: functional, organism-based
[40] = system: Coxsackievirus B4; assay: Antiviral activity against Coxsackievirus B4 in human HeLa cells assessed as protection against virus-induced cytopathicity; type: functional, organism-based; settings: Enterovirus B; summary of the method: as §2
[41] = Cytotoxicity against MDCK cells by MTS assay; type: cell-based, Canis lupus familiaris; settings: dog

In the case of `Cc1cc(C)cc(S(=O)(=O)c2c(C(=O)NCC(N)=O)[nH]c3ccc(Cl)cc23)c1`, the IC50 [1] is reported as 0.69 µM, the EC50 [2] is reported as greater than 100 µM and the EC50 [3] is reported as greater than 100 µM. For the same molecule, the IC50 [4] was 0.28 µM, the EC50 [5] was greater than 100 µM and the EC50 [6] was greater than 4 µM. The EC50 [7] was greater than 100 µM, the EC50 [8] was 0.0019 µM and the EC50 [9] was greater than 4 µM. It also gave an EC50 [10] greater than 4 µM, an IC50 [11] of 1.65 µM and an EC50 [12] greater than 100 µM. The MCC at 72 h [13] was 100 µM, the IC50 [14] was greater than 1 µM and the EC50 [15] was greater than 4 µM. It also gave an EC50 [16] greater than 100 µM, an IC50 [17] of 0.008 µM and an EC50 [18] greater than 100 µM. For the same molecule, the IC50 [19] was 220 µM, the EC50 [20] was greater than 100 µM and the IC50 [21] was 92 µM. The EC50 [22] was greater than 100 µM, the MCC [23] was 20 µM and the IC50 [24] was 15 µM. For the same molecule, the EC50 [25] was greater than 100 µM, the CC50 [26] was greater than 100 µM and the IC50 [27] was 0.074 µM. For the same molecule, the MCC at 72 h [28] was greater than 100 µM, the EC50 [29] was greater than 50 µM and the IC50 [30] was 0.161 µM. The EC50 [31] was greater than 100 µM, the EC50 [32] was greater than 100 µM and the EC50 [33] was greater than 4 µM. For the same molecule, the IC50 [34] was 0.026 µM, the MCC at 72 h [35] was greater than 100 µM and the EC50 [36] was greater than 100 µM. The EC50 [37] was greater than 100 µM, the IC50 [38] was 0.029 µM and the EC50 [39] was greater than 4 µM. The EC50 [40] was no less than 20 µM and the CC50 [41] was 44.1 µM.
